According to ChEMBL document CHEMBL4387702, “Design and synthesis novel di-carbonyl analogs of curcumin (DACs) act as potent anti-inflammatory agents against LPS-induced acute lung injury (ALI)” (Eur J Med Chem, 2019):
Activity calls are given as the source filed them. No cut-off for these calls is given here.

Assays:
RAW264.7 [1] = experiment: Inhibition of LPS-induced ERK phosphorylation in ICR mouse RAW264.7 cells at 10 uM preincubated for 0.5 hrs followed by LPS challenge and measured after 30 mins by immunoblotting analysis; format: cell-based
Method in brief: (§1)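 RAW 264.7 cells were pretreated with compound for 0.5 h and then stimulated with LPS for 30 min. Lysates were resolved on 10% or 12% SDS-PAGE and transferred to nitrocellulose. Membranes were blocked in TBS (pH 7.6) with 0.05% Tween 20 and 5% milk. Blots were probed for p-p38, p38, p-ERK, ERK, IκBα and GAPDH, detected with HRP secondaries and ECL.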

RAW264.7 [2] = experiment: Inhibition of NFkappaB/MAPK signaling in LPS-induced mouse RAW264.7 cells assessed as down regulation of IkappaB expression at 10 uM preincubated for 0.5 hrs followed by LPS-challenge and measured after 30 mins by immunoblotting analysis; format: cell-based; method in brief: as §1
RAW264.7 [3] = experiment: Inhibition of MAPK/NFkappaB signaling in ICR mouse RAW264.7 cells assessed as reduction in LPS-induced IL-6 mRNA expression pretreated for 0.5 hrs followed by LPS challenge and measured after 40 mins by TRIZOL reagent-based RT-qPCR analysis; format: cell-based
Method in brief: (§2)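 RAW 264.7 cells were pretreated with compound for 0.5 h and then activated with LPS. Values were normalized to actin and expressed relative to the LPS group.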

RAW264.7 [4] = experiment: Cytotoxicity against ICR mouse RAW264.7 cells assessed as effect on cell proliferation at 10 uM after 24 hrs by MTT assay; format: cell-based; conditions: raw264.7, 24 h
Mus musculus [5] = experiment: Antiinflammatory activity in C57BL/6 mouse model of LPS-induced acute lung injury assessed as reduction in IL-6 production in BALF at 10 mg/kg, ip administered daily for one week prior to LPS challenge and measured after 6 hrs by ELISA; format: functional, organism-based
Method in brief: (§3)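 In C57BL/6 mice (eight per group), compound was dosed at 10 mg/kg i.p. once daily for a week, with a 0.9% saline vehicle control. LPS 5 mg/kg was given intratracheally and animals were euthanized with chloral hydrate after 6 h. TNF-α and IL-6 in serum and BALF were measured by ELISA. Data are mean ± SEM, n = 6.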

RAW264.7 [6] = experiment: Inhibition of MAPK/NFkappaB signaling in ICR mouse RAW264.7 cells assessed as reduction in LPS-induced ICAM1 mRNA expression pretreated for 0.5 hrs followed by LPS challenge and measured after 40 mins by TRIZOL reagent-based RT-qPCR analysis; format: cell-based; method in brief: as §2
RAW264.7 [7] = experiment: Inhibition of MAPK/NFkappaB signaling in ICR mouse RAW264.7 cells assessed as reduction in LPS-induced IL1beta mRNA expression pretreated for 0.5 hrs followed by LPS challenge and measured after 40 mins by TRIZOL reagent-based RT-qPCR analysis; format: cell-based; method in brief: as §2
Mus musculus [8] = experiment: (§4) Antiinflammatory activity in C57BL/6 mouse model of LPS-induced acute lung injury assessed as reduction in VCAM1 mRNA expression in lung tissue at 10 mg/kg, ip administered daily for one week prior to LPS challenge and measured after 6 hrs by TRIZOL reagent-based RT-qPCR analysis; format: functional, organism-based
Method in brief: (§5)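 Mouse ALI model with eight C57BL/6 mice per group. Compound was given at 10 mg/kg i.p. daily for one week; controls received 0.9% saline. LPS was instilled intratracheally at 5 mg/kg. Mice were euthanized with chloral hydrate 6 h later and lungs collected. Lung mRNA for each target was quantified by real-time qPCR.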

Mus musculus [9] = experiment: as §4, with “of pathological lesions” for “in VCAM1 mRNA expression”, “hematoxylin and eosin staining-based light microscopic” for “TRIZOL reagent-based RT-qPCR”; format: functional, organism-based
Method in brief: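 Lungs were taken 6 h after intratracheal LPS (5 mg/kg) from C57BL/6 mice pretreated at 10 mg/kg i.p. daily for one week. Tissue was fixed, embedded in paraffin, sectioned at 5 µm and stained with H&E. Injury features examined were edema, congestion, septal thickening, infiltration and tissue destruction, assessed by light microscopy.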

RAW264.7 [10] = experiment: Inhibition of MAPK/NFkappaB signaling in ICR mouse RAW264.7 cells assessed as reduction in LPS-induced VCAM1 mRNA expression pretreated for 0.5 hrs followed by LPS challenge and measured after 40 mins by TRIZOL reagent-based RT-qPCR analysis; format: cell-based; method in brief: as §2
[11] = Inhibition of MAPK/NFkappaB in ICR mouse RAW264.7 cells assessed as reduction in LPS-induced TNFalpha production pretreated for 0.5 hrs followed by LPS challenge and measured after 24 hrs by ELISA; format: cell-based
Mus musculus [12] = experiment: Antiinflammatory activity in C57BL/6 mouse model of LPS-induced acute lung injury assessed as reduction of F4/80 macrophage level in lung tissue at 10 mg/kg, ip administered daily for one week prior to LPS challenge measured after 6 hrs by hematoxylin staining-based immunohistochemistry method; format: functional, organism-based
Method in brief: (§6)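 Lungs came from C57BL/6 mice dosed at 10 mg/kg i.p. daily for one week, then given intratracheal LPS 5 mg/kg and harvested at 6 h. Tissue was paraffin-embedded and cut into 5 µm sections. Antigen retrieval used microwaving in 0.01 mol/L citrate (pH 6.0), then 3% H2O2 in methanol for 30 min. Sections took LY-6G or F4/80 primary antibody overnight at 4 °C, secondary at 1:200, DAB development and hematoxylin counterstain.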

RAW264.7 [13] = experiment: Inhibition of MAPK/NFkappaB signaling in ICR mouse RAW264.7 cells assessed as reduction in LPS-induced TNF-alpha mRNA expression pretreated for 0.5 hrs followed by LPS challenge and measured after 40 mins by TRIZOL reagent-based RT-qPCR analysis; format: cell-based; method in brief: as §2
[14] = Inhibition of MAPK/NFkappaB in ICR mouse RAW264.7 cells assessed as reduction in LPS-induced IL6 production pretreated for 0.5 hrs followed by LPS challenge and measured after 24 hrs by ELISA; format: cell-based
Mus musculus [15] = experiment: Antiinflammatory activity in C57BL/6 mouse model of LPS-induced acute lung injury assessed as reduction in total cell count in BALF at 10 mg/kg, ip administered daily for one week prior to LPS challenge and measured after 6 hrs; format: functional, organism-based
Method in brief: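 C57BL/6 mice (eight per group) received 10 mg/kg i.p. daily for one week; vehicle was 0.9% saline. They were then challenged with intratracheal LPS at 5 mg/kg and sacrificed 6 h later. Endpoints were lung wet/dry weight ratio and total and neutrophil cell counts in BALF, reported as mean ± SEM, n = 6.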

Mus musculus [16] = experiment: Antiinflammatory activity in C57BL/6 mouse model of LPS-induced acute lung injury assessed as reduction in TNF-alpha production in BALF at 10 mg/kg, ip administered daily for one week prior to LPS challenge and measured after 6 hrs by ELISA; format: functional, organism-based; method in brief: as §3
Mus musculus [17] = experiment: Antiinflammatory activity in C57BL/6 mouse model of LPS-induced acute lung injury assessed as reduction of LY-6G neutrophil level in lung tissue at 10 mg/kg, ip administered daily for one week prior to LPS challenge and measured after 6 hrs by hematoxylin staining-based immunohistochemistry method; format: functional, organism-based; method in brief: as §6
Mus musculus [18] = experiment: Antiinflammatory activity in C57BL/6 mouse model of LPS-induced acute lung injury assessed as reduction in ICAM1 mRNA expression in lung tissue at 10 mg/kg, ip administered daily for one week prior to LPS challenge and measured after 6 hrs by TRIZOL reagent-based RT-qPCR analysis; format: functional, organism-based; method in brief: as §5

| SMILES | inhibition (RAW264.7 [1]) | inhibition (RAW264.7 [2]) | inhibition (RAW264.7 [3]) | Activity (RAW264.7 [4]) | Activity (Mus musculus [5]) | inhibition (RAW264.7 [6]) | inhibition (RAW264.7 [7]) | Activity (Mus musculus [8]) | Activity (Mus musculus [9]) | inhibition (RAW264.7 [10]) | IC50 [11] [µM] | Activity (Mus musculus [12]) | inhibition (RAW264.7 [13]) | IC50 [14] [µM] | Activity (Mus musculus [15]) | Activity (Mus musculus [16]) | Activity (Mus musculus [17]) | Activity (Mus musculus [18]) |
| --- | --- | --- | --- | --- | --- | --- | --- | --- | --- | --- | --- | --- | --- | --- | --- | --- | --- | --- |
| COc1cc(/C=C/C(=O)N2CCC/C(=C\c3cc(OC)c(OC)c(OC)c3)C2=O)ccc1O | Active | Active | Active | Non-Toxic | Active | Active | Active | Active | Active | Active | 3.69 | Active | Active | 3.68 | Active | Active | Active | Active |
| COc1cc(/C=C/C(=O)N2CCC/C(=C\c3cc(OC)c(OC)c(OC)c3)C2=O)ccc1OC(C)=O | Active | Active | Active | Non-Toxic | Active | Active | Active | Active | Active | Active | 2.33 | Active | Active | 2.4 | Active | Active | Active | Active |
